The record followed here is ChEMBL document CHEMBL3797138, “Discovery of a Selective and Potent Inhibitor of Mitogen-Activated Protein Kinase-Interacting Kinases 1 and 2 (MNK1/2) Utilizing Structure-Based Drug Design” (J Med Chem, 2016).

Data set [1] concerns the target MAP kinase-interacting serine/threonine-protein kinase 1 (Homo sapiens, UniProt Q9BUB5). Briefly: Inhibition of ERK2-activated full length wild type MNK1a (unknown origin) using biotin-SGSGKRREILSRRPSYR-NH2 as substrate after 2 hrs by HTRF assay. The gist of the method:
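In-house full-length MNK1a (0.5 nM final) activated by full-length ERK2 (0.5 nM final). Biotin-crebtide 200 nM and ATP 200 µM. Buffer: 50 mM Hepes pH 7.5, 5 mM MgCl2, 0.05% BSA, 0.01% Tween-20, 1 mM DTT, 2.5% DMSO. Reaction run 2 h, then stopped with EDTA/KF buffer holding Eu-anti-phospho-creb (0.23 nM) and streptavidin-XL665 (50 nM). Read by HTRF after overnight development in the dark.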

In data set [2] the target is MAP kinase-interacting serine/threonine-protein kinase 2 (Homo sapiens, UniProt Q9HBH9). Briefly: Inhibition of N-terminal 6His-tagged recombinant human full length wild type MNK2b using biotin-SGSGKRREILSRRPSYR-NH2 as substrate after 1 hr by HTRF assay. An outline of the steps: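 Commercial full-length wild-type MNK2b at 1 nM final, with biotin-crebtide 200 nM and ATP 200 µM. Buffer: 50 mM Hepes pH 7.5, 5 mM MgCl2, 0.05% BSA, 0.01% Tween-20, 1 mM DTT, 2.5% DMSO. Stop/detection buffer: 20 mM EDTA, 0.1% BSA, 0.4 M KF, with Eu-anti-phospho-creb antibody 0.23 nM and SA-XL665 50 nM. Developed overnight in the dark at room temperature; HTRF read, excitation 320 nm, emission 665 nm.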
MAP kinase-interacting serine/threonine-protein kinase 2, sequence (Q9HBH9 whole entry): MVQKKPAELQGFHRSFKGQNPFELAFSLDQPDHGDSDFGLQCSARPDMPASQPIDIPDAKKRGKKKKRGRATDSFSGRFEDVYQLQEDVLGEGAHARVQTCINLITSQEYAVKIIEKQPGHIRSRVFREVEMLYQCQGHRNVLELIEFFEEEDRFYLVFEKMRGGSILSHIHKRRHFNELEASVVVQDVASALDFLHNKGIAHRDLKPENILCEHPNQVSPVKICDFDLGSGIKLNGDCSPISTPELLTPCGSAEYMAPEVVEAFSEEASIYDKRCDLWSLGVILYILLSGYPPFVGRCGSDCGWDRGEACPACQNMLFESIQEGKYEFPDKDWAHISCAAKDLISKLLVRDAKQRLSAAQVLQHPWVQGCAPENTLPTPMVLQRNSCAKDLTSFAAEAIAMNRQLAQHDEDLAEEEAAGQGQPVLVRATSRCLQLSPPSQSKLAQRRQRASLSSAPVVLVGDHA

Data set [3] concerns the target Cyclin-dependent kinase 1 (Homo sapiens, UniProt P06493). Briefly: Inhibition of CDK1 (unknown origin).
The target of data set [4] is Cyclin-dependent kinase 2 (Homo sapiens, UniProt P24941). The experiment in a line: Inhibition of CDK2 (unknown origin).
The target of data set [5] is MAP kinase-interacting serine/threonine-protein kinase 1/2 (Homo sapiens, UniProt Q9HBH9+Q9BUB5). The experiment in a line: Inhibition of MNK1/2 in human KMS11-luc cells assessed as inhibition of EIF4E phosphorylation at S209 after 3 hrs by quantitative electrochemiluminescence assay. The class given is cell-based. An outline of the steps: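 KMS11-luc cells seeded at 300,000 cells/well and exposed to compounds for 3 h at 37 °C, 5% CO2, then lysed in well with Triton-based buffer. Lysate captured overnight at 4 °C on blocked ECL plates. Detection: anti-phospho-EIF4E (S209) antibody 1:200 plus sulfo-tag goat anti-rabbit 1:400, 2 h at room temperature, electrochemiluminescence read. Phospho-EIF4E signal normalized to total YB1 for EC50.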

Data set [6] can be described thus: Solubility of the compound at pH 7.4 by high throughput assay. As to conditions: buffer.
Data set [7] can be described thus: Lipophilicity, log D of the compound at pH 7.4. The note with it: buffer.
Data set [8] in a line: Apparent permeability across apical to basolateral side in human Caco2 cells. As to conditions: Caco-2.
Data set [9] can be described thus: Efflux ratio of apparent permeability across basolateral to apical side over apical to basolateral side in human Caco2 cells. As to conditions: Caco-2.
Data set [10] in a line: Antiproliferative activity against luciferase expressing human KMS11 cells after 5 days by CellTiter-Glo luminescent assay. The note with it: KMS-11, 120 h. The data set is classed as functional, cell-based. An outline of the steps:
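KMS11-luc cells seeded at 2500 cells/well; compounds added 2 h after seeding, then incubated 5 days at 37 °C, 5% CO2. CellTiter-Glo added in equal volume, shaken 2 min, kept 10 min dark at room temperature, and luminescence read. EC50 fitted from % inhibition versus concentration (µM) with a four-parameter equation.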

For data set [11], the target named is Cyclin-dependent kinase 9 (Homo sapiens, UniProt P50750). The experiment in a line: Inhibition of CDK9 (unknown origin).
Cyclin-dependent kinase 9, sequence (P50750 whole entry): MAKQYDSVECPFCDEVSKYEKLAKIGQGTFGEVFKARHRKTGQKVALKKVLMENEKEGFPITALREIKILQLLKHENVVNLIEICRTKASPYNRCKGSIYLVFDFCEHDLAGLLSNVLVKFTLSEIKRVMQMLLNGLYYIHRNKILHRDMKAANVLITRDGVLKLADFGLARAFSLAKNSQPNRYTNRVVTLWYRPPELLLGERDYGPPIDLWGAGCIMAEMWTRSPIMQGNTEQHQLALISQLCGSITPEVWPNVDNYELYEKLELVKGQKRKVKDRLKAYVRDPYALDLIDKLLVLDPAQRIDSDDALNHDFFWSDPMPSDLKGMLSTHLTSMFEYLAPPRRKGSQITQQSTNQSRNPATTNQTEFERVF
Data set [12] has as its target Calcium/calmodulin-dependent protein kinase type II subunit delta (Homo sapiens, UniProt Q13557). The experiment in a line: Inhibition of CAMK2D (unknown origin).
Data set [13] concerns the target T1, Receptor-type tyrosine-protein kinase FLT3 (Homo sapiens, UniProt P36888).
T1 sequence (P36888 whole entry): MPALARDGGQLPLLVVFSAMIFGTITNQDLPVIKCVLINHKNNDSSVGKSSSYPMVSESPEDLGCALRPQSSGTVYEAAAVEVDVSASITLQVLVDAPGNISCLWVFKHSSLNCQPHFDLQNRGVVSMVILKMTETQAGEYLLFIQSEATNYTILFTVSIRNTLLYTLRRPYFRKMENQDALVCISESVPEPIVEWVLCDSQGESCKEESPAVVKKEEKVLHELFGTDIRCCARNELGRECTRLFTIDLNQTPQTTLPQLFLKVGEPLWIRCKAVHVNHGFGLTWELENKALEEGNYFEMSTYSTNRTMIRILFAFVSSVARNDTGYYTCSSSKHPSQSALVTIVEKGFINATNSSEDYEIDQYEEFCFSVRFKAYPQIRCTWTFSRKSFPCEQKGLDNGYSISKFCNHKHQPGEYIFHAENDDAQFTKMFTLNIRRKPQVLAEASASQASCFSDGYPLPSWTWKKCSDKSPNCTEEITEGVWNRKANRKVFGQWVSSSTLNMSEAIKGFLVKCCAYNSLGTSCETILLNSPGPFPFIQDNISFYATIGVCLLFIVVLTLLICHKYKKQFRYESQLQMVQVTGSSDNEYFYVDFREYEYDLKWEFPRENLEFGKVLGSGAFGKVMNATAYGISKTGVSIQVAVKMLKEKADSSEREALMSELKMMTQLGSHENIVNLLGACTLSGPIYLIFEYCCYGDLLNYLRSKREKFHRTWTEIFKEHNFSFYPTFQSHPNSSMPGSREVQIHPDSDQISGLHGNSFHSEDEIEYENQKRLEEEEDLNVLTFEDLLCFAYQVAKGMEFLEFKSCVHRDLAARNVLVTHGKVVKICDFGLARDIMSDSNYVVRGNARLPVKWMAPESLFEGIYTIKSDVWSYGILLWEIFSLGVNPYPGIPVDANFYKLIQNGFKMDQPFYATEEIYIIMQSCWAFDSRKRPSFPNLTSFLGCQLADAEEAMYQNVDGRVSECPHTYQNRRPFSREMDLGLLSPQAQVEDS
Briefly: Inhibition of FLT3 (unknown origin).

Data set [14] has as its target Serine/threonine-protein kinase pim-2 (Homo sapiens, UniProt Q9P1W9). Briefly: Inhibition of PIM2 (unknown origin).
Data set [15] addresses Rho-associated protein kinase 2 (Homo sapiens, UniProt O75116). The experiment in a line: Inhibition of ROCK2 (unknown origin).
Data set [16] is described as follows: Inhibition of CYP450 (unknown origin). The class given is ADME, Homo sapiens.
The nature of data set [17]: Intrinsic clearance in rat liver microsomes. The data set is classed as ADME.
Data set [18] is described as follows: Hepatic extraction ratio in rat liver microsomes. The data set is classed as ADME. As to conditions: read-out: ERH.

pEC50, pIC50: −log10 of the molar value. Values after ≈ are worked out from the molar mass of the structure shown.

MAP kinase-interacting serine/threonine-protein kinase 1, sequence (Q9BUB5 whole entry): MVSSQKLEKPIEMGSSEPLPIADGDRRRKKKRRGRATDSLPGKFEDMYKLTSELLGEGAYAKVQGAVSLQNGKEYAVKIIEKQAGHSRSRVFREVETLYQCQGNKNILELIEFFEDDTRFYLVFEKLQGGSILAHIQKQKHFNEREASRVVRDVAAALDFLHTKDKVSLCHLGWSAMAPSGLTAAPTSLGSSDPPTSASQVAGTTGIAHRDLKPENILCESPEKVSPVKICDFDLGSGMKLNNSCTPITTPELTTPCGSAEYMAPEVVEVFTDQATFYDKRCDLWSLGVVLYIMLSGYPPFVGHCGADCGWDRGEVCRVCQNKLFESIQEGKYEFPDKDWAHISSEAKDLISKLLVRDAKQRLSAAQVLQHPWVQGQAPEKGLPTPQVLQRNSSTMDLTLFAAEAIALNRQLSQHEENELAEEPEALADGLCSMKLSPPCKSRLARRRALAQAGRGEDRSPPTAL
Cyclin-dependent kinase 1, sequence (P06493 whole entry): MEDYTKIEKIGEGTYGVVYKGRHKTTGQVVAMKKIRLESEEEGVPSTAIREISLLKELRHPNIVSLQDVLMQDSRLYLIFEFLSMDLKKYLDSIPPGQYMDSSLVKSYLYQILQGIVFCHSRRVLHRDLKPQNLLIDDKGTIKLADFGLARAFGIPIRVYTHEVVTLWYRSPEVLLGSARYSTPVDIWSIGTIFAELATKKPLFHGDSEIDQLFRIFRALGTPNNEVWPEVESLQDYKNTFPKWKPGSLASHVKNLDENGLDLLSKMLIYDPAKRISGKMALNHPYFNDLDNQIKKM
Rho-associated protein kinase 2, sequence (O75116 whole entry): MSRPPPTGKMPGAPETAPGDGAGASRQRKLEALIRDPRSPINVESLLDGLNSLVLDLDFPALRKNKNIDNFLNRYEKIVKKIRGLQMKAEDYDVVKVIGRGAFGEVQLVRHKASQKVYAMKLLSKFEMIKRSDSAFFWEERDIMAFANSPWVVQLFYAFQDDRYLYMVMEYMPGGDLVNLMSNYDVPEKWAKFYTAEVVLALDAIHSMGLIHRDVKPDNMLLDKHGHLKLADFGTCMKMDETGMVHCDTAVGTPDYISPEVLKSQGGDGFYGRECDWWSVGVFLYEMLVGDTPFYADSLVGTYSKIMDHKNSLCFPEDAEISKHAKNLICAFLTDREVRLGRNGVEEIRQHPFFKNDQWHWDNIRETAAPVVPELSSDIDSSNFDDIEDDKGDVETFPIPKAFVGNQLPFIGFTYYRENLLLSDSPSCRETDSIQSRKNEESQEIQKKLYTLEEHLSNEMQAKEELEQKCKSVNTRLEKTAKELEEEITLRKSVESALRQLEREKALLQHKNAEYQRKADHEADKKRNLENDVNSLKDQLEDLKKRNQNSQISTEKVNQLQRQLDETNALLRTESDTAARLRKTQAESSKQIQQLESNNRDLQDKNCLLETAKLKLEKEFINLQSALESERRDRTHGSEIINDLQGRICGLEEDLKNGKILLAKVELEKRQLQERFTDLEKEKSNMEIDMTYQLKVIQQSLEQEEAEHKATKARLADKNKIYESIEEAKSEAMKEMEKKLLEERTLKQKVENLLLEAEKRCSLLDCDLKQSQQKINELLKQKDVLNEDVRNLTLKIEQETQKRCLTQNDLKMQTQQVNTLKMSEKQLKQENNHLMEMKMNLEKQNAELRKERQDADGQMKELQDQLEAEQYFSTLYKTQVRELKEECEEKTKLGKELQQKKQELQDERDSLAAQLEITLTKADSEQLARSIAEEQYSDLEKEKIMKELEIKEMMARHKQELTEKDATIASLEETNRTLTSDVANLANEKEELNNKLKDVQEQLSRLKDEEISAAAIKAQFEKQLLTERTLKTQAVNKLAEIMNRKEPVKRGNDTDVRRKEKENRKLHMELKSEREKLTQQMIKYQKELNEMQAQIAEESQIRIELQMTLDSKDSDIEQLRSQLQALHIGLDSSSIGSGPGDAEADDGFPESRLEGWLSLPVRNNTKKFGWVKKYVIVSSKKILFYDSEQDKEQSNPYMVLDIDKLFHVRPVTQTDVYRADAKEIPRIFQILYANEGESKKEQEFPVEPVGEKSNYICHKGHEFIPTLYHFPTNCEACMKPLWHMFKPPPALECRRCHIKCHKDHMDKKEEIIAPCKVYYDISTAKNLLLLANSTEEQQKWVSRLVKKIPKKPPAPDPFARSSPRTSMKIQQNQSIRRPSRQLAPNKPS
Calcium/calmodulin-dependent protein kinase type II subunit delta, sequence (Q13557 whole entry): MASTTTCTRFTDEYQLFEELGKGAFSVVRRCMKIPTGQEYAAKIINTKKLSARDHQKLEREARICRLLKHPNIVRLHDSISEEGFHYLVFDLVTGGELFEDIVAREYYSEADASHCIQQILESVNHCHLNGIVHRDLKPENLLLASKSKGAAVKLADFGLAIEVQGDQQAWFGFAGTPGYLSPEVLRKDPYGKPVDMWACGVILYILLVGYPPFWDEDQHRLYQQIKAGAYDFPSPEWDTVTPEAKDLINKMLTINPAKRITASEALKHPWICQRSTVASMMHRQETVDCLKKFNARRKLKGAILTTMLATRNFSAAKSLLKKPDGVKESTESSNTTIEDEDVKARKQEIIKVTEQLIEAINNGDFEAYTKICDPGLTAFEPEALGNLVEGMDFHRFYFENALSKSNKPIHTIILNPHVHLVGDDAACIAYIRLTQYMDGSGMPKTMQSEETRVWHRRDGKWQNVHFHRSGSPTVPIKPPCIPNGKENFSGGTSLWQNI
Serine/threonine-protein kinase pim-2, sequence (Q9P1W9 whole entry): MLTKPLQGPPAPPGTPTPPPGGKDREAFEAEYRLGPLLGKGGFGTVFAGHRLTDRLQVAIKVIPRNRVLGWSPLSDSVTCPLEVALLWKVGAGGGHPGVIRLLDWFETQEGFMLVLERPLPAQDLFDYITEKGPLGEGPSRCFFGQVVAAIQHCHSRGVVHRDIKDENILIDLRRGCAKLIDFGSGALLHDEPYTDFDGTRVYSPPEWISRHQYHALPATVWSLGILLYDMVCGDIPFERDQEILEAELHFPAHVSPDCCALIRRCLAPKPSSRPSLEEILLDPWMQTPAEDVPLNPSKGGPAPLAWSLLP

As to `C[C@H]1CN(c2cccc3nc(-c4nc(-c5cccc(C(=O)N(C)C)c5)cnc4N)n(C)c23)CCN1`, the pIC50 in data set [1] is 8.82; in [2] it was 9.15; in data set [3], 6.00; in data set [4], 5.47. The EC50 in data set [5] was found to be 3 nM.
`CN(C)C(=O)c1cccc(-c2cnc(N)c(-c3nc4cccc(N5CCNCC5)c4n3C)n2)c1`: the pIC50 is 8.70 in [1], 9.00 in data set [2], 6.30 in data set [3] and 5.85 in data set [4]. Further, in [6], the solubility came out at 254 µM (≈ 116 µg/mL). This compound gave a pH-dependent lipophilicity (logD) in [7] of 1.1. Moreover, the EC50 in data set [5] turned out to be 5 nM. Besides, the Papp A→B in [8] came out at 9 ×10⁻⁶ cm/s. Further, the efflux ratio in data set [9] came to 2.3.
Take `Nc1ncc(-c2ccccc2)cc1-c1nc2ccccc2[nH]1`: the pIC50 in data set [1] is 6.92; in data set [2], 6.14; in data set [3] it was 6.80; in data set [4] it was 5.89. This compound also registered a pH-dependent lipophilicity (logD) in data set [7] of more than 4.2.
As for `CC(=O)C1=C(O)C=C2Oc3c(C(N)=O)c(O)cc(O)c3[C@]2(C)C1=O`, the pEC50 in data set [10] is less than 5.00.
With `CN(C)C(=O)c1cccc(-c2cnc(N)c(-c3nc4ccccc4[nH]3)c2)c1`, the pIC50 was 7.44 in data set [1], 7.47 in data set [2], 6.00 in data set [3] and 5.24 in data set [4]. The logD in [7] was 4.2.
For `CN(C)C(=O)c1cccc(-c2cnc(N)c(-c3nc4cccc(N5CCNCC5)c4[nH]3)c2)c1`, the pIC50 is 8.40 in data set [1], 8.70 in data set [2], 6.00 in data set [3] and 5.40 in [4]. The concentration in solution in data set [6] (solubility) was 102 µM (≈ 45 µg/mL). In data set [7], this compound yielded a log distribution coefficient (logD) of 1.8. Besides, the EC50 in [5] came out at 130 nM. In addition, in data set [8], the Papp A→B stood at 4 ×10⁻⁶ cm/s. Further, the efflux ratio in data set [9] is 3.6.
With `CN(C)C(=O)c1cccc(-c2cnc(N)c(-c3nc4cccc(N5CCNCC5)c4[nH]3)n2)c1`, the negative logarithm of the IC50 (pIC50) in data set [1] is 7.10; in data set [2], 7.70; in data set [3] it was 5.77; in data set [4], 4.96. In addition, the solubility in [6] stood at 70 µM (≈ 31 µg/mL). In addition, the logD in data set [7] was 1.9. In addition, the concentration for a half-maximal effect (EC50) in [5] came out at 50 nM. Further, the Papp A→B in data set [8] turned out to be 0.7 ×10⁻⁶ cm/s. Also, in [9], the efflux ratio was 87.
`Nc1ncccc1-c1nc2ccccc2[nH]1`: the pIC50 is 6.15 in data set [1], 6.05 in data set [2], 5.00 in data set [3] and 4.60 in data set [4]. This compound returned a solubility in [6] of 300 µM (≈ 63.1 µg/mL). The compound further gave a pH-dependent lipophilicity (logD) in data set [7] of 3.
For the compound `C[C@H]1CN(c2cccc3nc(-c4nc(-c5cc(C(=O)N(C)C)ccn5)cnc4N)n(C)c23)CCN1`, the pIC50 in data set [1] was 8.52; in [2] it was 8.52; in [3] it was less than 4.60; in [4], less than 4.60; in data set [11], less than 4.60; in [12], 6.16. Further, the pIC50 in [13] was 6.55; in data set [14], 6.14; in data set [15], 6.43; in [16] it was less than 4.40. In data set [6], this compound returned a solubility of 220 µM (≈ 104 µg/mL). Further, the pH-dependent lipophilicity (logD) in [7] worked out at 1.9. For the same compound, in data set [5], the EC50 was 0.6 nM. Besides, the Papp A→B in data set [8] turned out to be 5 ×10⁻⁶ cm/s. Also, the efflux ratio in data set [9] came out at 5. Moreover, in data set [10], the pEC50 was 5.77. The compound also had a CLint in data set [17] of 32 µL/min/mg. In [18], the hepatic extraction ratio was found to be 0.54.
